The text below walks through data of ChEMBL document CHEMBL4406875, “Design, synthesis and biological evaluation of amino acids-oleanolic acid conjugates as influenza virus inhibitors” (Bioorg Med Chem, 2019).

Calls of active or inactive are those of the source. No cut-off for these calls is given here.

In series [1] the target is Hemagglutinin (Influenza A virus) (UniProt B4URE7). Put plainly: Inhibition of Influenza A virus HA-mediated chicken erythrocytes aggregation incubated for 30 mins. The gist of the method:
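Compound was 2-fold serially diluted in saline from 100 to 1.56 μM and mixed with an equal volume of influenza virus (2 HA units). Chicken red blood cells (1% v/v in saline) were then added. After 30 min at room temperature, erythrocyte aggregation was scored by eye. An anti-HA monoclonal antibody served as positive control.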

The next series concerns Influenza A virus H3N2. Kind of series: Antiviral activity against Influenza A virus A/Texas/50/2012(H3N2) infected in MDCK cells inhibition of virus-induced cytopathic effect measured after 45 hrs by CellTiter-Glo luminescence assay. The class given is functional, organism-based. The gist of the method: (§1)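 MDCK cells (5,000/well) were seeded one day before infection. Infection medium was high-glucose DMEM with 1% FBS and trypsin (1 μg/mL). Compounds were added at various concentrations and cells infected at MOI 0.1. After 45 h, viability was read by CellTiter-Glo luminescence. IC50 was taken from dose-response curves, as the mean of duplicate samples from three independent experiments.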
For orientation: Cytopathic effects are the visible damage that an infection or toxin causes in cultured cells.

In series [2] the test system is Influenza A virus. Kind of series: Antiviral activity against Influenza A virus A/WSN/33(H1N1) infected in MDCK cells assessed as inhibition of virus-induced cytopathic effect at 100 uM measured after 45 hrs by CellTiter-Glo luminescence assay relative to control. The class given is functional. The note with it: A/WSN/1933(H1N1). The gist of the method:
(§2)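 Single-concentration screen at 100 μM in MDCK cells infected with A/WSN/33 under the same conditions: 1% FBS DMEM with 1 μg/mL trypsin, MOI 0.1, 45 h. Cytopathic effect was read by CellTiter-Glo luminescence against a DMSO negative control, from triplicate experiments.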

Series [3] in a line: Cytotoxicity against dog MDCK cells assessed as cell viability measured at 100 uM after 45 hrs by Celltiter-Glo luminescence assay relative to control. To be noted: read-out: Activity. The class given is cell-based, Canis lupus familiaris. The gist of the method: (§3)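 Viability screen of uninfected MDCK cells at 100 μM compound, read by CellTiter-Glo luminescence with DMSO as negative control; triplicate experiments.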

Series [4] deals with Influenza A virus. Kind of series: Antiviral activity against Influenza A virus A/WSN/33(H1N1) infected in MDCK cells assessed as inhibition of virus-induced cytopathic effect at 100 uM measured after 45 hrs by CellTiter-Glo luminescence assay. The class given is functional, organism-based. To be noted: A/WSN/1933(H1N1). In a few lines:
as §2

For another series, the system named is MDCK. Put plainly: Cytotoxicity against dog MDCK cells assessed as cell viability measured at 100 uM after 45 hrs by Celltiter-Glo luminescence assay. The class given is cell-based, Canis lupus familiaris. The gist of the method: as §3
A general note: In ATP-based viability assays light output follows the ATP content of the culture.

For series [5], the system named is Influenza A virus. Kind of series: Antiviral activity against Influenza A virus A/WSN/33(H1N1) infected in MDCK cells assessed as inhibition of virus-induced cytopathic effect measured after 45 hrs by CellTiter-Glo luminescence assay. The class given is functional, organism-based. The note with it: A/WSN/1933(H1N1). In a few lines:
as §1

The nature of series [6]: Cytotoxicity against dog MDCK cells assessed as cell viability measured after 45 hrs by Celltiter-Glo luminescence assay. The class given is cell-based, Canis lupus familiaris. In a few lines:
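Non-infected MDCK cells were exposed to compound dilutions and viability was read by CellTiter-Glo luminescence. CC50 is the concentration reducing viability of uninfected cells by 50%, given as the mean of duplicate samples from three independent experiments.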

Chain of Hemagglutinin (Influenza A virus) (B4URE7 as listed by the source): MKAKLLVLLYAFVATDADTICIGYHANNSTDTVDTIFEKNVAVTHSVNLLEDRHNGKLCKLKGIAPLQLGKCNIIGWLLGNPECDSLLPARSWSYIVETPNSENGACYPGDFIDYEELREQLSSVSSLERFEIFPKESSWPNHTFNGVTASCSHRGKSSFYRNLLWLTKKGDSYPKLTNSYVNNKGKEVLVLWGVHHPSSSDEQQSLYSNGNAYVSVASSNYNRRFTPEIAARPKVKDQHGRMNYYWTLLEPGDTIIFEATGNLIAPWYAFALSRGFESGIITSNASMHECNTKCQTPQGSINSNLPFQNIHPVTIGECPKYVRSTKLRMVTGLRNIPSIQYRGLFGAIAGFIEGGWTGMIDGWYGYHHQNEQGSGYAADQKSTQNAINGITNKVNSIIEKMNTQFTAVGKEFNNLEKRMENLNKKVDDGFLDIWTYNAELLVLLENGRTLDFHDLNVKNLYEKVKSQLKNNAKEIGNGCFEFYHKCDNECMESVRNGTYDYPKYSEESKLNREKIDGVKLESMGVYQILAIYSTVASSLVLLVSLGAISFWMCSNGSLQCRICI

Consider `CC1(C)CC[C@]2(C(=O)N[C@@H](CCCNC(=N)N)C(=O)O)CC[C@]3(C)C(=CC[C@@H]4[C@@]5(C)CC[C@H](O)C(C)(C)[C@@H]5CC[C@]43C)[C@@H]2C1`, for which, in series [1], the inhibition entry was “Dose-dependent effect”. In addition, the IC50 with Influenza A virus H3N2 worked out at 14.1 µM; in the series with Influenza A virus [5], 6.64 µM. For the same compound, the inhibition at 100 µM in the series on Influenza A virus [2] came out at 75%. Besides, in series [3], the viability at 45 h, 100 µM came to 75%. Besides, in the series with Influenza A virus [4], the inhibition entry is “Active”. In the series on MDCK, the Activity result is listed as “Toxic”. The CC50 at 45 h in series [6] was greater than 100 µM.

By inhibition is commonly meant the share of the control response that was lost under treatment. Usually IC50 stands for the point on the concentration scale where inhibition reaches its midpoint. One may read the CC50 as the concentration that lowers cell viability or growth by half.
